Tested on: NMDAR
Test: Autoradiography of NMDAR in vitro by storage phosphor imaging
Format: binding, Sprague–Dawley (SD) rat
Conditions: EB 0.3 mg pretreatment of slides
Method in brief: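 Sagittal brain sections from one healthy Sprague–Dawley rat (290 g) were fixed and air-dried, then shaken 30 min at room temperature in 50 mM Tris–HCl (pH 7.4) with 120 mM NaCl. EB 0.3 mg (60 μL) or saline was applied to the slides, which were preincubated 30 min at room temperature, then incubated with the radiotracer. They were washed three times for 30 min in ice-cold Tris–HCl and exposed 30 min to a phosphor screen. DLU mm−2 were read by ROI, and hippocampus/thalamus ratios were taken per section.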

## O=c1c2ccccc2[se]n1-c1ccccc1 [EB, Ebselen]
  effect on accumulation of ^99mTc-PQQ in hippocampus and cortex: can be inhibited

Reference: publication PMC4514009 (Journal of Radioanalytical and Nuclear Chemistry, 2010)
